An excerpt weighted towards active compounds, which were near 2.9% of everything screened.
Mot1-301 SUMO – inhibitors of SUMOylation pathway: yeast Mot1-301 growth rescue | growth rescue, % at 18.8 µM | 320,000 tested, 1% active | S. cerevisiae Mot1-301 growth rescue, ATP luminescence, 38.5C; percent above DMSO median, 100 means doubled;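 active means every valid replicate shows activation above 250% relative to neutral control wells; inactive means the rest, any valid replicate at or below 250%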;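 further: OY570 slx delta 5 strain wells were the positive control but not used for scaling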
PolyA inh – inhibitors of polyadenylation in S. cerevisiae; S. cerevisiae SKY197-pL101 polyadenylation reporter, beta-gal luminescence; efflux-impaired pdr1/pdr3 knockout yeast; score 100 = 6 SD above DMSO; activity score, % at 12 µM; 300,000 tested, 0.02% active; AID 1875;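 active means lowest replicate activity score at least 50, where 100 means six control SD above control mean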;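 further: yeast exposed to compound for 9 h at 30 °C; higher score means more reporter readthrough which indicates perturbed polyadenylation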
IMP-1 inh-1 – blocks Pseudomonas aeruginosa IMP-1 metallo-beta-lactamase; purified IMP-1, nitrocefin hydrolysis, epi-absorbance fluorescence; inhibition, % at 5.6 µM; 290,000 tested, 0.45% active; AID 1556;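 active means inhibition above the mean plus 3 SD of all compounds in the same screening run, cut at about 4.5% in these data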;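 further: 0% = IMP-1 with DMSO and 100% = DMSO wells lacking enzyme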
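Assay system: purified IMP-1; Quantity: IMP-1 0.2 nM before substrate addition; Medium: HEPES buffer pH 7.1 with ZnSO4 and Brij 35; Incubation: 15 min enzyme–compound preincubation, then 25 min nitrocefin reaction, 25 °C; Signal: fluorescence quenching readout, ex 480/em 530 nm; Controls: DMSO with and without IMP-1; Repeats: singlicate testing.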
VIM-2 inh – blocks Pseudomonas aeruginosa VIM-2 metallo-beta-lactamase; AID 1527; 290,000 tested, 0.89% active; purified VIM-2, nitrocefin hydrolysis, epi-absorbance fluorescence; inhibition, % at 5.6 µM;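 active means inhibition above the mean of all tested compounds plus 3 SD, cutoff set per screening run, cut at about 7.5% in these data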;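 further: red hydrolysis product quenches plate fluorescence so inhibitors raise well fluorescence; 0% = enzyme with DMSO and 100% = DMSO without enzyme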
NALP1 yeast inh – blocks the NALP1 inflammasome reconstituted in yeast | S. cerevisiae NALP1/ASC/caspase-1 growth, X-gal OD620, 72 h | inhibition, % at 10 µM | 280,000 tested, 0.61% active | AID 2071; in the data active means inhibition mostly above about 24%, no sharp cut-off; inactive means mostly below about 32%
NALP3 yeast inh – inhibitors of NALP3 inflammasome in yeast | Yeast reconstituted NLRP3/ASC/caspase-1, beta-gal luminescence, 24 h | inhibition, % at 10 µM | 330,000 tested, 0.39% active | AID 2825;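 active means inhibition of 50% or more; inactive means inhibition below 50%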;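 further: plate controls were induced DMSO wells for no effect and uninduced yeast grown without galactose for full effect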
IMP-1 inh-2 – IMP-1 inhibition, counter-screen for VIM-2 inhibitors; AID 1856; inhibition, % at 5.6 µM; purified IMP-1, nitrocefin hydrolysis, epi-absorbance fluorescence; 1,300 tested, under 10 active; shares compounds with VIM-2 inh; call rule not given here;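 further: 0% = enzyme with vehicle and 100% = vehicle without enzyme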
VIM-2 FRET ctr – VIM-2 FRET inhibition, artifact counter-screen | shares compounds with VIM-2 inh | purified VIM-2, CCF2 FRET substrate hydrolysis | inhibition, % at 5.6 µM | 1,300 tested, 23% active | AID 1857;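 active means inhibition above the mean of all tested compounds plus 3 SD, cut at about 19% in these data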;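 further: 0% = VIM-2 plus DMSO and 100% = no enzyme wells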
TEM-1 inh – selectivity counter-screen for VIM-2 inhibitors: E. coli TEM-1 inhibitors | shares compounds with VIM-2 inh | Purified TEM-1, nitrocefin hydrolysis, epi-absorbance fluorescence | inhibition, % at 5.6 µM | 1,300 tested, 3% active;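 active means inhibition above that campaign's mean inhibition plus 3 SD, cut at about 0.46% in these data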;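 further: 0% = TEM-1 with DMSO and 100% = TEM-1 with 100 µM potassium clavulanate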
Target sequence (P62593 whole entry, looked up): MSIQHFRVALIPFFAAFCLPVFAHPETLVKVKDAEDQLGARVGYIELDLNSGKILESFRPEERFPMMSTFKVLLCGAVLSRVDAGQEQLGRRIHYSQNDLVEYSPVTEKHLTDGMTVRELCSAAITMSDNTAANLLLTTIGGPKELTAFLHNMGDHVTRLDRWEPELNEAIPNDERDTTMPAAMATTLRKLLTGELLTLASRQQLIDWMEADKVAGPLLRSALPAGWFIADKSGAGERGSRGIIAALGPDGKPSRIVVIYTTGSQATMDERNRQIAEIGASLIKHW
VIM-2 inh conf – confirmation of P. aeruginosa VIM-2 metallo-beta-lactamase inhibitors | shares compounds with VIM-2 inh | purified VIM-2, nitrocefin hydrolysis, epi-absorbance | inhibition, % at 5.6 µM | 1,300 tested, 96% active;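 active means inhibition of the VIM-2 beta-lactamase enzyme above about 11% from the earlier first-round screen, limit read from the data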;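 further: 0% = VIM-2 with DMSO and 100% = buffer wells without enzyme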
* marks the source's active call; other numbers are inactive results; · = no result given.

SMILES	Mot1-301 SUMO	PolyA inh	IMP-1 inh-1	VIM-2 inh	NALP1 yeast inh	NALP3 yeast inh	IMP-1 inh-2	VIM-2 FRET ctr	TEM-1 inh	VIM-2 inh conf
Cc1nc(N(C)C)c2sc(=S)n(-c3ccccc3)c2n1	-3.5	-11.7	-1.3	-1.9	-19.4	10.4	·	·	·	·
Cn1c(N)c(C(=O)COC(=O)c2cc(-c3ccco3)nc3ccccc23)c(=O)n(C)c1=O	·	17.1	4.3	13.8*	25.3	5.1	-2.4	-20.2	-4.7	37.5*
Nc1nccnc1C(=O)OCC(=O)NNC(=O)c1ccccc1	1.7	8.0	-2.6	-2.4	4.9	-3.1	·	·	·	·
CSCC[C@H](NC(=O)[C@H](Cc1ccccc1)n1c(=O)[nH]c2ccccc2c1=O)C(=O)N1CCC(C(=O)O)CC1	58.4	-0.1	-2.4	-1.7	16.2	0.3	·	·	·	·
N#Cc1nc(COc2ccc(Br)cc2)oc1N1CCCCCC1	77.1	-4.4	-2.2	-4.5	-2.4	26.5	·	·	·	·
COCCN1Cc2cccc(C(=O)Nc3ccc(C)cc3)c2C1=O	-11.1	16.5	-2.4	-1.7	11.9	13.4	·	·	·	·
CSc1nc(NCCCN(C)C)c2c3c(sc2n1)CN(C)CC3	-1.0	-16.7	-3.3	24.6*	4.3	14.4	-1.6	1.3	-5.0	36.9*
CN(C)CCN1CCc2ccccc21	-16.0	4.1	-5.9	23.4*	·	15.5	-3.1	-4.2	-6.0	10.9*
CCCCn1c(N)c(N(CC)C(=O)c2ccc([N+](=O)[O-])c(C)c2)c(=O)[nH]c1=O	1.7	-1.8	-0.5	-2.1	5.6	7.6	·	·	·	·
COc1ccc(C2=Nn3c(nnc3-c3ccccn3)SC2)cc1OC	-3.5	10.4	-2.9	51.7*	13.8	4.3	-2.8	-2.2	-6.9	67.2*
CC(=O)N1c2ccc(S(=O)(=O)NCC3CCC(C(=O)N4CCCC(C)C4)CC3)cc2CC1C (stereo unspecified)	-1.5	-0.9	-2.9	-2.1	24.9	6.7	·	·	·	·
COc1ccc(OC)c(C2=Nn3c(nnc3-c3cc(OC)c(OC)c(OC)c3)SC2)c1	-9.3	6.0	-4.1	12.6*	-4.3	-2.9	-2.7	2.7	-5.9	25.5*
Cc1cc([N+](=O)[O-])c(C)cc1-c1ccc(/C=N/NC(=O)Cn2nnnc2N)o1	50.5	-16.0	-4.2	33.2*	-2.9	-4.7	-2.9	-11.3	-3.0	42.0*
O=C(NCc1ccco1)c1cccn2c(=O)c3sccc3nc12	3.7	-4.0	-1.8	19.4*	·	2.7	-1.7	-2.8	-8.0	34.1*
Cc1cc(C)n2nc(/C(C#N)=C/c3ccccn3)c(C#N)c2n1	-6.4	16.0	-0.1	44.9*	19.0	32.5	-3.5	-27.7	-8.1	7.7*
Cc1cccc(NC(=O)c2cnc3sccn3c2=O)c1C	·	5.4	3.4	0.5	27.2	32.4	·	·	·	·
CCN1C(=O)C2(C(C(=O)c3cc4ccccc4o3)=C(O)C(=O)N2CCCN2CCOCC2)c2ccccc21 (stereo unspecified)	177.8	-1.0	-4.4	-4.8	·	9.7	·	·	·	·
O=C(CCc1nnc2ccc(N3CCC4(CC3)OCCO4)nn12)NCc1ccccc1Cl	-7.9	0.9	0.3	-5.9	21.9	1.6	·	·	·	·
O=c1[nH]nc(-c2ccc(NCCCO)c([N+](=O)[O-])c2)c2ccccc12	-3.7	3.5	-1.2	24.0*	4.4	18.5	-2.5	3.4	-1.7	33.5*
Oc1ccc(/C=N/n2cc(-c3ccccc3)[nH]c2=S)cc1	·	3.5	-4.5	-6.1	-19.1	27.9	·	·	·	·
CCSc1nccc(-c2nn(-c3ccc(C)cc3)ccc2=O)n1	-3.0	-1.4	0.2	28.1*	-28.9	18.3	-1.2	4.0	0.3	39.0*
O=C(NCc1ccccc1)c1cccc(COc2cccc(Cl)c2)c1	276.3	-8.5	-2.2	-2.9	8.0	8.7	·	·	·	·
O=c1[nH]nc(-c2ccc(NCCO)c([N+](=O)[O-])c2)c2ccccc12	-16.5	7.7	-2.8	24.9*	1.6	9.6	-3.4	1.6	-6.7	38.1*
NS(=O)(=O)c1ccc(-c2ccc(/C=C3\C(=O)Nc4ccccc43)o2)cc1	7.0	-20.3	-0.5	0.4	-0.2	44.1	·	·	·	·
COCCC(=O)N1CCC(Oc2ccc(C(=O)N3CCCC(OC)C3)cc2)CC1 (stereo unspecified)	·	6.2	-1.2	-1.8	11.2	3.9	·	·	·	·
SMILES	Mot1-301 SUMO	PolyA inh	IMP-1 inh-1	VIM-2 inh	NALP1 yeast inh	NALP3 yeast inh	IMP-1 inh-2	VIM-2 FRET ctr	TEM-1 inh	VIM-2 inh conf
Cc1csc(NC(=O)c2ccc(Cl)nc2)n1	-7.8	-10.9	-3.0	-2.1	4.8	8.9	·	·	·	·
OC(CON=C1c2ccccc2-c2ccccc21)CN1CCNCC1 (stereo unspecified)	7.1	-1.0	-0.6	30.1*	21.3	0.4	-3.2	-3.5	-6.5	45.2*
O=C(Nc1cccc(-c2ccc(N3CCOCC3)nn2)c1)c1ccc(Cl)cc1	-3.6	11.8	·	·	·	2.9	·	·	·	·
CN(C)CCNS(=O)(=O)c1ccc(N2CCN(c3ccc(F)cc3)CC2)c([N+](=O)[O-])c1	-0.8	-5.0	-3.4	15.3*	-2.8	-3.0	-2.6	33.5*	-7.6	24.4*
O=C(N1CCOCC1)N1CCN(S(=O)(=O)c2ccc(F)cc2)CC1	-16.3	17.6	-5.5	1.0	9.8	3.4	·	·	·	·
CCN(CC)c1nc(Oc2ccc(C(=O)NN)cc2)nc(Oc2ccc(C(=O)NN)cc2)n1	-17.0	-3.1	-2.5	70.5*	3.1	13.1	-4.5	7.6	-7.5	81.7*
CCOC(=O)c1cnc2c(Cl)cccc2c1NCCCN1CCOCC1	11.5	5.9	-2.8	19.6*	8.3	15.2	-2.9	-1.4	-4.7	28.1*
CCOc1ccc2nc(NCCNC(=S)NCCCN(C)C)c(C#N)cc2c1	2.9	18.9	0.3	13.1*	-8.9	9.6	-4.3	-4.8	-7.8	18.4*
Cc1ccc(Cn2ncc3c(NN)ncnc32)cc1	-7.3	-7.9	-1.6	41.4*	-10.5	-17.1	-3.6	-9.7	-4.5	58.4*
CCOC(=O)c1cnc2c(C(F)(F)F)cccc2c1NCCCN1CCOCC1	112.4	-8.8	-0.5	20.4*	·	13.5	-2.5	0.8	-6.4	27.2*

Screening results deposited in PubChem by several laboratories.
